From ChEMBL document CHEMBL5712918, “Targeting methyltransferase PRMT5 retards the carcinogenesis and metastasis of HNSCC via epigenetically inhibiting Twist1 transcription” (Neoplasia, 2020)
Activity calls are given as the source filed them. The rule behind the calls is not given here.

Tests used:
[1] = Toxicity in BALB/c nude mouse xenografted with human HSC6 cells assessed as effect on kidney morphology at 15 to 30 mg/kg; type: organism-based; conditions: in vivo, dose 15-30 mg/kg
In short: (§1)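 Subcutaneous xenograft in 4-week-old BALB/c nude mice given 6 × 10^7 HSC6 cells into the back. Groups were control, 15 mg/kg and 30 mg/kg. Body weight was monitored and major organs were examined for toxicity.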

[2] = molecular target: Protein arginine N-methyltransferase 5 (Homo sapiens) (UniProt O14744); experiment: Inhibition of PRMT5 in human SCC-25 cells over expressing Twist1 assessed as increase in N-cadherin protein level at 10 uM incubated for 4 days by immunoblot analysis; type: cell-based; conditions: time 4.0 day
Protein arginine N-methyltransferase 5 (Homo sapiens), sequence (O14744 whole entry): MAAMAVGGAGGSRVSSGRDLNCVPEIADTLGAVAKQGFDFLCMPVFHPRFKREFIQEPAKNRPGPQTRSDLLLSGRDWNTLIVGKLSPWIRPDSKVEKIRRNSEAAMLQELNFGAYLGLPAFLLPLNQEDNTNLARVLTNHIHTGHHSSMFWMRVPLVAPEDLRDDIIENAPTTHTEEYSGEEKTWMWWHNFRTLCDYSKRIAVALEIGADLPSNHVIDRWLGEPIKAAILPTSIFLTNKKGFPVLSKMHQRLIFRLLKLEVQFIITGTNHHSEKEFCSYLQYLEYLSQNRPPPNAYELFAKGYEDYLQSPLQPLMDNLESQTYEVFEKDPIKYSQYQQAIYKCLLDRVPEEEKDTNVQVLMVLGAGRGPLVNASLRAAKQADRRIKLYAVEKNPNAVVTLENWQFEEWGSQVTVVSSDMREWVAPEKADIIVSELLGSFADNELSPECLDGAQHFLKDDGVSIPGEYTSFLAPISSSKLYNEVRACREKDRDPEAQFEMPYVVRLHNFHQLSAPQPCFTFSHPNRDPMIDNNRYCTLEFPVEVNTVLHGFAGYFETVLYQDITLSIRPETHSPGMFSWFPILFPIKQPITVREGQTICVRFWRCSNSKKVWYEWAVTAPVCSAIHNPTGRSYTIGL
In short: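 SCC25 cells stably overexpressing Flag-tagged Twist1 were treated with or without 10 μM inhibitor for 4 days, then immunoblotted for Twist1, N-cadherin and E-cadherin.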

[3] = molecular target: Protein arginine N-methyltransferase 5 (Homo sapiens) (UniProt O14744); experiment: Inhibition of PRMT5 in human HSC-6 cells over expressing Twist1 assessed as decrease in E-cadherin protein level at 10 uM incubated for 4 days by immunoblot analysis; type: cell-based; conditions: time 4.0 day
In short: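 HSC6 cells stably overexpressing Flag-Twist1, with or without 10 μM for 4 days. Twist1, N-cadherin and E-cadherin proteins detected by immunoblot.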

SCC-25 [4] = experiment: Anti-invasive activity against human SCC-25 cells assessed as reduction in cell invasion at 10 uM for 4 days by transwell assay; type: functional, cell-based; conditions: time 4.0 day
In short: (§2)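 Transwell migration and invasion with 8-μm pore inserts. HSC6 or SCC25 cells, including lines stably overexpressing Flag-Twist1, treated at 10 μM for 4 days. Mean ± SD of three independent experiments, one-way ANOVA.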

HSC-6 [5] = experiment: Antitumor activity against human HSC-6 cells xenografted in BALB/c nude mouse model of orthotopic tumor assessed as as reduction in distant metastasis in lung at 30 mg/kg by H and E analysis; type: functional, organism-based
[6] = system: Squamous carcinoma cell line; experiment: Antitumor activity against human squamous carcinoma cells in BALB/c nude PDX xenograft mouse assessed as reduction in Ki67-positive cells at 30 mg/kg by IHC analysis; type: functional, organism-based
In short: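 PDX: tongue squamous carcinoma tissue minced into 1∼2 mm3 pieces and passaged in BALB/c nude mice. P2 tissue implanted subcutaneously into 4-week-old mice, randomised at 50 mm3 tumour size to control or 30 mg/kg (n = 6 each). Volume change followed, and Ki-67 IHC quantified. Mean ± SD, Student's t test.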

[7] = molecular target: Protein arginine N-methyltransferase 5 (Homo sapiens) (UniProt O14744); experiment: Inhibition of PRMT5 in human HSC-6 cells assessed as reduction in H4R3me2 protein expression at 10 uM incubated for 4 days by western blot analysis; type: cell-based; conditions: time 4.0 day
[8] = molecular target: Protein arginine N-methyltransferase 5 (Homo sapiens) (UniProt O14744); experiment: Inhibition of PRMT5 in human SCC-25 cells assessed as reduction in Twist1 protein expression at 10 uM incubated for 4 days by western blot analysis; type: cell-based; conditions: time 4.0 day
In short: (§3)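 HSC6 or SCC25 cells treated with 10 μM for 4 days. E-cadherin, N-cadherin and Twist1 proteins detected by immunoblot.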

[9] = molecular target: Protein arginine N-methyltransferase 5 (Homo sapiens) (UniProt O14744); experiment: Inhibition of PRMT5 in human HSC-6 cells assessed as reduction in H3R2me2 enrichment in Twist1 promoter region at 10 uM incubated for 4 days by Chip-qPCR analysis; type: cell-based; conditions: time 4.0 day
In short: (§4)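 ChIP-qPCR at the Twist1 promoter after 4 days at 10 μM in HSC6 or SCC25 cells. Antibody ratios: H3R2me2s 1:100, H4R3me2s 1:100, WDR5 1:50, Set1 1:50; ChIP assay kit protocol. Mean ± SD of three independent experiments, Student's t test.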

SCC-25 [10] = experiment: Antimigratory activity against human SCC-25 cells assessed as reduction in cell migration at 10 uM for 4 days by transwell assay; type: functional, cell-based; conditions: time 4.0 day; in short: as §2
HSC-6 [11] = experiment: Antimigratory activity against human HSC-6 cells assessed as reduction in cell migration after 48 hrs incubated for 48 hrs by transwell assay; type: functional, cell-based
[12] = molecular target: Protein arginine N-methyltransferase 5 (Homo sapiens) (UniProt O14744); experiment: Inhibition of PRMT5 in human HSC-6 cells assessed as reduction in set1 occupancy in Twist1 promoter region at 10 uM incubated for 4 days by Chip-qPCR analysis; type: cell-based; conditions: time 4.0 day; in short: as §4
HSC-6 [13] = experiment: Anti-invasive activity against human HSC-6 cells assessed as reduction in cell invasion at 10 uM for 4 days by transwell assay; type: functional, cell-based; conditions: time 4.0 day; in short: as §2
[14] = Toxicity in BALB/c nude mouse xenografted with human HSC6 cells assessed as effect on body weight at 15 to 30 mg/kg; type: organism-based; conditions: in vivo, dose 15-30 mg/kg; in short: as §1
HSC-6 [15] = experiment: Antitumor activity against human HSC-6 cells xenografted in BALB/c nude mouse assessed as reduction in Ki67-positive tumor cell at 15 to 30 mg/kg by immunohistochemistry analysis; type: functional, organism-based; conditions: dose 15-30 mg/kg
In short: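 HSC6 subcutaneous xenograft: 6 × 10^7 cells into the back of 4-week-old BALB/c nude mice, dosed at 15 or 30 mg/kg. IHC with Ki67 1:400 or Twist1 1:250. Percent positive cells from 5 random fields per sample. Student's t test; Twist1 groups n = 6/6.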

HSC-6 [16] = experiment: Antiproliferative activity against human HSC-6 cells assessed as reduction in cell vaibility at 1 to 10 uM by CCK-8 assay; type: functional, cell-based; conditions: dose 1-10 µM
In short: (§5)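 Proliferation of HSC6 and SCC25 cells read by CCK-8 conversion. Mean ± SD of three independent experiments, Student's t test.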

[17] = molecular target: Protein arginine N-methyltransferase 5 (Homo sapiens) (UniProt O14744); experiment: Inhibition of PRMT5 in human SCC-25 cells assessed as reduction in H3R2me2 enrichment in Twist1 promoter region at 10 uM incubated for 4 days by Chip-qPCR analysis; type: cell-based; conditions: time 4.0 day; in short: as §4
HSC-6 [18] = experiment: Antitumor activity against human HSC-6 cells xenografted in BALB/c nude mouse model of orthotopic tumor assessed as as reduction in distant metastasis in liver at 30 mg/kg by H and E analysis; type: functional, organism-based
[19] = molecular target: Protein arginine N-methyltransferase 5 (Homo sapiens) (UniProt O14744); experiment: Inhibition of PRMT5 in human SCC-25 cells assessed as increase in E-cadherin protein expression level at 10 uM incubated for 4 days by western blot analysis; conditions: time 4.0 day
[20] = molecular target: Protein arginine N-methyltransferase 5 (Homo sapiens) (UniProt O14744); experiment: Inhibition of PRMT5 in human HSC-6 cells assessed as increase in E-cadherin protein expression level at 10 uM incubated for 4 days by western blot analysis; conditions: time 4.0 day
SCC-25 [21] = experiment: Antiproliferative activity against human SCC-25 cells assessed as reduction in cell vaibility at 1 to 10 uM by CCK-8 assay; type: functional, cell-based; conditions: dose 1-10 µM; in short: as §5
[22] = molecular target: Protein arginine N-methyltransferase 5 (Homo sapiens) (UniProt O14744); experiment: Inhibition of PRMT5 in human HSC-6 cells assessed as reduction in H3R2me2 protein expression at 10 uM incubated for 4 days by western blot analysis; type: cell-based; conditions: time 4.0 day
[23] = Toxicity in BALB/c nude mouse xenografted with human tongue squamous carcinoma cells assessed as effect on kidney morphology at 30 mg/kg; type: organism-based; conditions: in vivo
[24] = molecular target: Protein arginine N-methyltransferase 5 (Homo sapiens) (UniProt O14744); experiment: Inhibition of PRMT5 in human HSC-6 cells assessed as increase in E-cadherin protein expression level at 10 uM incubated for 4 days by western blot analysis; type: cell-based; conditions: time 4.0 day; in short: as §3
[25] = Toxicity in BALB/c nude mouse xenografted with human tongue squamous carcinoma cells assessed as effect on liver morphology at 30 mg/kg; type: organism-based; conditions: in vivo
[26] = molecular target: Protein arginine N-methyltransferase 5 (Homo sapiens) (UniProt O14744); experiment: Inhibition of PRMT5 in human HSC-6 cells assessed as reduction in Twist1 mRNA expression at 10 uM incubated for 4 days by RT-qPCR analysis; type: cell-based; conditions: time 4.0 day
In short: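 HSC6 or SCC25 cells exposed to 10 μM for 4 days. Twist1 mRNA measured by quantitative RT-PCR. Mean ± SD of three independent experiments, Student's t test.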

O=C(NC[C@H](O)CN1CCc2ccccc2C1)c1cc(NC2COC2)ncn1
Activity [1]: Non-Toxic
inhibition [2]: inactive
inhibition [3]: inactive
Activity (SCC-25 [4]): Active
Activity (HSC-6 [5]): Active
Activity [6]: Active
inhibition [7]: Active
inhibition [8]: Active
inhibition [9]: Active
Activity (SCC-25 [10]): Active
Activity (HSC-6 [11]): Active
inhibition [12]: Active
Activity (HSC-6 [13]): Active
Activity [14]: Non-Toxic
Activity (HSC-6 [15]): Active
Activity (HSC-6 [16]): Active
inhibition [17]: Active
Activity (HSC-6 [18]): Active
inhibition [19]: Active
inhibition [20]: Active
Activity (SCC-25 [21]): Active
inhibition [22]: Active
Activity [23]: Non-Toxic
inhibition [24]: Active
Activity [25]: Non-Toxic
inhibition [26]: Active
